Data set [1] in a line: Partition coefficient (logP). To be noted: octanol/water. The class given is physicochemical. The essentials: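 Octanol/pH 7.4 buffer partition; values were either measured or calculated from tables of π values.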
In the next data set the target is Albumin (Homo sapiens, UniProt P02768). Nature of the data set: Human serum albumin index was measured by retention time on an HPLC column containing human albumin. The essentials: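 HPLC on a column containing human serum albumin. Retention volume of each compound is divided by that of a reference standard and normalized so the standard equals 100.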
The next data set deals with Glutamate NMDA receptor. Nature of the data set: Affinity for the glycine binding site on rat N-methyl-D-aspartate glutamate receptor 1, determined by displacement of the glycine site antagonist [3H]L-689,560 from rat cortical membranes. The class given is cell membranes, Membrane.

Chain of Albumin (P02768 whole entry): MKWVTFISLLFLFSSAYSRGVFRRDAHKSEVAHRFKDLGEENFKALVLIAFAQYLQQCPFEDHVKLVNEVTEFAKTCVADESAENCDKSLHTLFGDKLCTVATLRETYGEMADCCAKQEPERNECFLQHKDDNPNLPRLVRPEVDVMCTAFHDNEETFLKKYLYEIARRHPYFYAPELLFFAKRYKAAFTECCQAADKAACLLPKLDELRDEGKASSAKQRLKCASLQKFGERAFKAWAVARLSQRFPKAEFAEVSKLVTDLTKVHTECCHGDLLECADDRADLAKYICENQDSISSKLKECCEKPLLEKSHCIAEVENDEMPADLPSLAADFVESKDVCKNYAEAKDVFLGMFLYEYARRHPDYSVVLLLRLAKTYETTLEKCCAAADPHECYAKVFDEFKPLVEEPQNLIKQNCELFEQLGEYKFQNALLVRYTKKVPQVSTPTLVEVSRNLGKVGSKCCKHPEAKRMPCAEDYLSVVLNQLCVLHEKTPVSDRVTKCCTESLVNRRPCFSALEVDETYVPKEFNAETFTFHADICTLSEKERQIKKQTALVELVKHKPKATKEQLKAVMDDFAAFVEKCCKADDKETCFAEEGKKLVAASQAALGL

In data set [1], `Oc1nc2cc(Cl)ccc2c(O)c1-c1ccc2c(c1)Oc1ccccc1O2` displayed a logP of 4.5. Also, the HSAI on Albumin was found to be 260.

Turning to `Oc1nc2cc(Cl)ccc2c(O)c1-c1cccc(Cc2ccoc2)c1`, at Glutamate NMDA receptor, the IC50 turned out to be 8.9 nM. The HSAI at Albumin is listed as 50.

In the case of `Oc1nc2cc(Cl)ccc2c(O)c1-c1cccc(OCC2CC2)c1`, on Glutamate NMDA receptor, the IC50 worked out at 37.8 nM. For the same compound, the HSAI at Albumin came out at 21.

With `Oc1nc2cc(Cl)ccc2c(O)c1-c1ccco1`, the HSAI at Albumin came out at 6.

Compound `O=c1[nH]c2cc(Cl)ccc2c(O)c1-c1cccc(NCc2ccccc2)c1` gave an IC50 at Glutamate NMDA receptor of 9.6 nM. Moreover, the HSAI at Albumin stood at 76.

Consider `COc1ccc(-c2c(O)c3ccc(Cl)cc3[nH]c2=O)cc1`, for which, on Glutamate NMDA receptor, the IC50 is 421 nM. Moreover, on Albumin, the HSAI is 8.

With `Oc1nc2cc(Cl)ccc2c(O)c1-c1cccc(C#Cc2ccccc2)c1`, at Glutamate NMDA receptor, the IC50 was 34.3 nM. In addition, the HSAI at Albumin was 577.

For `O=C(c1c(O)nc2cc(Cl)ccc2c1O)C1CC1`, the logP in data set [1] worked out at 0.35. Further, the HSAI at Albumin turned out to be 6.

On Glutamate NMDA receptor, `COc1cccc(-c2c(O)nc3cc(Cl)ccc3c2O)c1` came in with an IC50 of 204 nM. The compound also had an HSAI on Albumin of 10.

At Glutamate NMDA receptor, `CCOC(=O)c1c(O)c2ccc(I)cc2[nH]c1=O` came in with an IC50 of 30000 nM. The compound also showed an HSAI at Albumin of 7.

As to `Oc1nc2cc(Cl)ccc2c(O)c1-c1ccc(F)cc1`, the IC50 at Glutamate NMDA receptor is 658 nM. This compound registered an HSAI on Albumin of 8.

For `O=C(c1ccc(Cl)s1)c1c(O)nc2cc(Cl)ccc2c1O`, on Glutamate NMDA receptor, the IC50 was determined as 1520 nM. The compound further gave an HSAI on Albumin of 26.

In turn, `COc1ccccc1Cc1cccc(-c2c(O)nc3cc(Cl)ccc3c2O)c1` had an IC50 on Glutamate NMDA receptor of 8 nM. This compound gave an HSAI at Albumin of 118.

`Oc1nc2cc(Cl)ccc2c(O)c1-c1cccc(C2=CCc3ccccc32)c1`: the IC50 at Glutamate NMDA receptor came to 6 nM. Further, the HSAI at Albumin stood at 571.

Turning to `O=c1[nH]c2cc(Cl)ccc2c(O)c1-c1cccc(Cc2ccccc2)c1`, the logP in data set [1] stood at 2.83. Moreover, at Albumin, the HSAI is recorded as 126.

`Oc1nc2cc(Cl)ccc2c(O)c1-c1cccc(-n2ccc3ccccc32)c1` showed an HSAI at Albumin of 322.

`CCOC(=O)c1c(O)c2ccc(Cl)cc2[nH]c1=O` displayed an IC50 at Glutamate NMDA receptor of 16700 nM. This compound registered a logP in data set [1] of 0.7.

On to `O=C(OCCc1cccs1)c1c(O)nc2cc(Cl)ccc2c1O`, for which the HSAI at Albumin is 44.

Turning to `Cc1ccccc1Oc1cccc(-c2c(O)nc3cc(Cl)ccc3c2O)c1`, the IC50 on Glutamate NMDA receptor was found to be 1.3 nM. The compound further displayed an HSAI at Albumin of 163.

In turn, `CSc1ccc(Cc2cccc(-c3c(O)nc4cc(Cl)ccc4c3O)c2)cc1` returned an IC50 at Glutamate NMDA receptor of 2.4 nM. In addition, the HSAI at Albumin amounted to 267.

`CNCc1ccc(Cc2cccc(-c3c(O)nc4cc(Cl)ccc4c3O)c2)cc1` returned an IC50 at Glutamate NMDA receptor of 124 nM. Moreover, at Albumin, the HSAI is on record as 13.

`Oc1nc2cc(Cl)ccc2c(O)c1-c1cccc(Cc2ccc(CCN3CCOCC3)cc2)c1` displayed an IC50 on Glutamate NMDA receptor of 9 nM. Also, the logP in data set [1] is 3.01. The compound also displayed an HSAI at Albumin of 49.

In turn, `CCc1cc(Cl)cc2nc(O)c(-c3ccccc3)c(O)c12` returned an HSAI at Albumin of 103.

`O=[N+]([O-])c1cc([N+](=O)[O-])c2nc(O)c(O)nc2c1` displayed an HSAI at Albumin of 4.

With `CC(=O)c1cc(Cc2cccc(-c3c(O)c4ccc(Cl)cc4[nH]c3=O)c2)ccc1O`, the IC50 at Glutamate NMDA receptor came to 42.7 nM. For the same compound, the HSAI on Albumin was found to be 75.

As for `O=c1[nH]c2cc(Cl)ccc2c(O)c1-c1cccc(Oc2ccsc2)c1`, the logP in data set [1] is 2.75. For the same compound, the HSAI on Albumin was 82.

At Albumin, `Oc1nc2cc(Cl)ccc2c(O)c1-c1cccc(NCc2ccsc2)c1` yielded an HSAI of 68.

As to `O=C(OCCc1ccsc1)c1c(O)nc2cc(Cl)ccc2c1O`, the IC50 on Glutamate NMDA receptor was determined as 3000 nM. Also, at Albumin, the HSAI was 45.

For the compound `C=C(C)COc1cccc(-c2c(O)nc3cc(Cl)ccc3c2O)c1`, the IC50 at Glutamate NMDA receptor was determined as 10.9 nM. On Albumin, this compound came in with an HSAI of 31.

Compound `O=C(O)c1cccc(-c2c(O)nc3cc(Cl)ccc3c2O)c1` yielded an IC50 at Glutamate NMDA receptor of 75.6 nM. The compound further returned an HSAI at Albumin of 9.

`Oc1nc2cc(Cl)ccc2c(O)c1-c1cccc(-c2ccccc2)c1` gave an HSAI at Albumin of 117.

As to `COCCOCOc1ccc(Cc2cccc(-c3c(O)nc4cc(Cl)ccc4c3O)c2)cc1`, the IC50 on Glutamate NMDA receptor turned out to be 3.6 nM. In addition, at Albumin, the HSAI turned out to be 56.

Consider `Cc1cn(-c2c(O)nc3cc(Cl)ccc3c2O)c2ccccc12`, for which, at Albumin, the HSAI came to 57.

The compound `O=C(c1ccc(Br)s1)c1c(O)nc2cc(Cl)ccc2c1O` gave an IC50 on Glutamate NMDA receptor of 954 nM. For the same compound, the HSAI on Albumin is reported as 40.

On Glutamate NMDA receptor, `Cc1ccc(Oc2cccc(-c3c(O)nc4cc(Cl)ccc4c3O)c2)cc1` returned an IC50 of 7.8 nM. The HSAI at Albumin is recorded as 310.

At Glutamate NMDA receptor, `O=C(CCc1c(C(=O)O)[nH]c2cc(Cl)cc(Cl)c12)Nc1ccccc1` gave an IC50 of 36.4 nM. The compound further yielded an HSAI at Albumin of 142.

As for `O=C(Cc1ccccc1)c1c(O)c2ccc(Cl)cc2[nH]c1=O`, the logP in data set [1] came to 1.66. Moreover, the HSAI on Albumin is recorded as 28.

`Cn1cccc1-c1c(O)nc2cc(Cl)ccc2c1O` showed an IC50 at Glutamate NMDA receptor of 818 nM. On Albumin, this compound returned an HSAI of 3.

Regarding `C=CCOC(=O)c1c(O)c2ccc(Cl)cc2[nH]c1=O`, on Albumin, the HSAI was found to be 6.

Regarding `Cc1cccc(-c2c(O)nc3cc(Cl)ccc3c2O)c1`, the IC50 at Glutamate NMDA receptor is 84 nM. At Albumin, this compound came in with an HSAI of 14.

With `O=C(OCC#Cc1cccc(O)c1)c1c(O)c2ccc(Cl)cc2[nH]c1=O`, the HSAI at Albumin is on record as 213.

For the compound `Oc1nc2cc(Cl)ccc2c(O)c1-c1cccc(OCc2ccccc2)c1`, the IC50 on Glutamate NMDA receptor worked out at 12.2 nM. The HSAI on Albumin is on record as 118.

On Glutamate NMDA receptor, `Oc1nc2cc(Cl)ccc2c(O)c1-c1ccsc1` returned an IC50 of 352 nM. The HSAI at Albumin is on record as 11.

At Glutamate NMDA receptor, `CN(C)Cc1sccc1Oc1cccc(-c2c(O)nc3cc(Cl)ccc3c2O)c1` registered an IC50 of 32.6 nM. Besides, the HSAI on Albumin is 13.

Regarding `CN(Cc1cccc(-c2c(O)nc3cc(Cl)ccc3c2O)c1)c1ccccc1`, the IC50 on Glutamate NMDA receptor was 11.7 nM. At Albumin, this compound yielded an HSAI of 140.

Regarding `O=C(c1c(O)nc2cc(Cl)ccc2c1O)c1csc2ccccc12`, the IC50 on Glutamate NMDA receptor came out at 2230 nM. Besides, at Albumin, the HSAI is on record as 59.

On Glutamate NMDA receptor, `O=C(c1cccs1)c1c(O)c2ccc(Cl)cc2[nH]c1=O` returned an IC50 of 1090 nM. The compound also yielded an HSAI on Albumin of 9.

For `Oc1nc2cc(Cl)ccc2c(O)c1-c1cccc(Cc2cccc3ccccc23)c1`, on Glutamate NMDA receptor, the IC50 stood at 27.9 nM. The HSAI at Albumin was 629.

`O=C(c1ccco1)c1c(O)nc2cc(Cl)ccc2c1O` displayed an HSAI on Albumin of 3.

The compound `O=c1[nH]c2ccccc2c(O)c1-c1ccccc1` yielded a 50% inhibitory concentration (IC50) at Glutamate NMDA receptor of 7500 nM. The compound further returned an HSAI at Albumin of 2.

As for `CCOC(=O)c1c(O)c2ccc([N+](=O)[O-])cc2[nH]c1=O`, on Albumin, the HSAI amounted to 1.

Regarding `CCc1cc(Cl)cc2nc(O)c(-c3cccc(Oc4ccccc4)c3)c(O)c12`, at Glutamate NMDA receptor, the IC50 worked out at 1.95 nM. The HSAI at Albumin turned out to be 837.

`O=C(c1ccccc1)c1cccc(-c2c(O)nc3cc(Cl)ccc3c2O)c1` had an IC50 at Glutamate NMDA receptor of 3.6 nM. The compound further showed an HSAI at Albumin of 58.

`Cc1ccc(-c2c(O)nc3cc(Cl)ccc3c2O)cc1` yielded an IC50 on Glutamate NMDA receptor of 391 nM. The HSAI on Albumin is recorded as 13.

Compound `Nc1c(-c2ccccc2)c(=O)[nH]c2cc(Cl)ccc12` returned an IC50 on Glutamate NMDA receptor of 6750 nM. The compound also gave an HSAI on Albumin of 7.

`O=C(O)c1cc(O)c2ccc(Cl)cc2n1` [7-CHLOROKYNURENIC ACID] yielded a logP in data set [1] of 1.15. Also, the HSAI on Albumin is on record as 2.

Usually logP stands for the decadic logarithm of the partition coefficient of the neutral form, usually between octanol and water. High values mean a more lipophilic compound, low ones a more hydrophilic compound. Usually IC50 stands for the concentration that inhibits the measured activity by half. Low values mean higher potency, high ones lower potency.

These data come from ChEMBL document CHEMBL1130334, “Effect of plasma protein binding on in vivo activity and brain penetration of glycine/NMDA receptor antagonists” (J Med Chem, 1997).
